Measurements: ChEMBL document CHEMBL1126216, “Amide, urea, and carbamate analogues of the muscarinic agent [4-[[N-(3-chlorophenyl)carbamoyl]oxy]-2-butynyl]trimethylammonium chloride” (1992)

How the values were obtained:
Rattus norvegicus [1] = assay: In vivo intravenous dose required to produce a half maximal pressor response in the pithed rat.; assay type: functional
How it was run: (§1)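 Male Sprague-Dawley rats (250-300 g), anesthetized with sodium amytal (125 mg/kg ip), intubated, pithed; body temperature held at 37 °C; 30 min stabilization. Ganglionic nicotinic block with pentolinium tartrate (18.5 μmol/kg iv) 20 min before agonist. Drugs in 0.9% saline, iv, 0.1 mL/100 g. Mean arterial pressure recorded; two or three compounds per rat; five to eight rats per compound.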

Rattus norvegicus [2] = assay: In vivo intrinsic pressor activity for its ability to maximally elevate arterial pressure in pithed rat.; assay type: functional, Artery; how it was run: as §1
[3] = system: Muscarinic acetylcholine receptor M1 (Oryctolagus cuniculus)

Row | KA [3] | SMILES | ED50 (Rattus norvegicus [1]) | IPA (Rattus norvegicus [2])
1 | 1.46 µM | CC(C#CC[N+](C)(C)C)OC(=O)Nc1cccc(Cl)c1 (racemic) | 0.09 µmol/kg | 0.76
2 | 0.49 µM | C[C@H](C#CC[N+](C)(C)C)OC(=O)Nc1ccc(Cl)cc1 | 0.039 µmol/kg | 0.8
3 | 0.18 µM | C[C@@H](C#CC[N+](C)(C)C)OC(=O)Nc1ccc(Cl)cc1 | 0.008 µmol/kg | 0.66
4 | 2.12 µM | C[C@@H](C#CC[N+](C)(C)C)OC(=O)Nc1cccc(Cl)c1 | 0.12 µmol/kg | 0.7
5 | 0.78 µM | C[C@H](C#CC[N+](C)(C)C)OC(=O)Nc1cccc(Cl)c1 | 0.18 µmol/kg | 1

Second part, the compound before the results:

Row | SMILES | KA [3] | ED50 (Rattus norvegicus [1]) | IPA (Rattus norvegicus [2])
6 | CC(C#CC[N+](C)(C)C)OC(=O)Nc1ccc(Cl)cc1 (racemic) | 0.48 µM | 0.029 µmol/kg | 0.75
7 | CC(C#CC[N+](C)(C)C)N(C)C(=O)Nc1cccc(Cl)c1 (configuration not stated) | 83.3 µM | 0.69 µmol/kg | 1
8 | C[N+](C)(C)CC#CCOC(=O)Nc1cccc(Cl)c1 |  | 0.45 µmol/kg | 1
9 | CN(CC#CC[N+](C)(C)C)C(=O)Cc1cccc(Cl)c1 | 20.2 µM | 0.92 µmol/kg | 1
10 | CC(C#CC[N+](C)(C)C)N(C)C(=O)Cc1cccc(Cl)c1 (configuration not stated) | 416 µM | 1.48 µmol/kg | 1
11 | CN(CC#CC[N+](C)(C)C)C(=O)Nc1cccc(Cl)c1 | 24.8 µM | 0.55 µmol/kg | 1
